Our source for the IC50 and Kd values is ChEMBL document CHEMBL4118028, “Sesquiterpene Quinones/Hydroquinones from the Marine Sponge Spongia pertusa Esper” (J Nat Prod, 2017).

As a reminder, the IC50 is the midpoint of a concentration-inhibition curve. Low values mean greater potency in that assay, high ones weaker potency in that assay. Broadly, the Kd is a measure of binding affinity in units of concentration. Read a high Kd as a looser complex.

The test system of one assay is A549. The assay is described as follows: Cytotoxicity against human A549 cells after 72 hrs by CCK8 assay. In kind it is functional, cell-based. The note with it: A549, 72 h. Background: Formazan colour is commonly taken as a measure of viable cells.
The subject of a further assay is U-937. The assay is described as follows: Cytotoxicity against human U937 cells after 72 hrs by CCK8 assay. The note with it: U-937, 72 h.
The next assay deals with HeLa. Put plainly: Cytotoxicity against human HeLa cells after 72 hrs by CCK8 assay. In kind it is functional, cell-based.
The next assay has as its system HepG2. Put plainly: Cytotoxicity against human HepG2 cells after 72 hrs by CCK8 assay. The note with it: HepG2, 72 h.
The target of assay [1] is Cyclin-dependent kinase 2 (Homo sapiens, UniProt P24941). Put plainly: Binding affinity to CDK2 (unknown origin) by surface plasmon resonance analysis. In outline:
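CDK-2 amine-coupled to CM5 chip flow cell 2 (50 μg/mL in 10 mM acetate pH 4.5, ~5500 RU). BSA reference cell (pH 3.8, ~6000 RU) subtracted. Running buffer PBS pH 7.4, 25 °C, 30 μL/min. Analytes at several concentrations injected 120 s, 120 s dissociation, with solvent correction. Glycine-HCl pH 2.1 regeneration for 30 s. Kd from steady-state affinity model fit.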

For `C=C1CCC[C@H]2[C@](C)(CC3=C(O)C(=O)C=C(NCCc4ccccc4)C3=O)[C@@H](C)CC[C@]12C`, the IC50 in the assay on A549 is > 10 µM; in the assay with U-937, 600 nM; in the assay with HeLa, 5.4 µM; with HepG2, 3.5 µM.

As for `C=C1CCC[C@H]2[C@]3(C)CC4=C(O[C@]3(C)CC[C@]12C)C(=O)C=C(NC)C4=O`, the IC50 with A549 is > 10 µM. The compound further had a Kd in assay [1] of 4.8 µM.

`C=C1CCC[C@@]23OC4=C(C[C@]2(C)[C@@H](C)CC[C@@]13C)C(=O)C(OCC)=CC4=O`: in the assay with A549, the IC50 is > 10 µM.

As for `C=C1CCC[C@@H]2[C@@]1(C)CC[C@@]1(C)OC3=C(C[C@@]21C)C(=O)C(NC)=CC3=O`, the IC50 with A549 is > 10 µM.

As to `C=C1CCC[C@H]2[C@]3(C)CC4=C(O[C@]3(C)CC[C@]12C)C(=O)C=C(OCC)C4=O`, the IC50 in the assay on A549 was > 10 µM.

Regarding `C=C1CCC[C@@]23OC4=C(C[C@]2(C)[C@@H](C)CC[C@@]13C)C(=O)C(NC)=CC4=O`, the concentration for half-maximal inhibition (IC50) in the assay with A549 was > 10 µM.

For `CCOC1=CC(=O)C2=C(C[C@@H]3[C@@]4(C)CCCC(C)(C)[C@@H]4CC[C@@]3(C)O2)C1=O`, the IC50 in the assay on A549 is > 10 µM.

As for `COc1cccc2c1C(=O)c1c(O)c3c(c(O)c1C2=O)C[C@@](O)(C(=O)CO)C[C@@H]3O[C@H]1C[C@H](N)[C@H](O)[C@H](C)O1` [DOXORUBICIN], 0.1 µM corresponded to half-maximal inhibition in the assay with A549 (IC50).
